Converted amounts (≈) assume the structure as drawn. The source made the active and inactive calls. No cut-off for these calls is given here.
How the values were obtained:
[1] = tested on: Mycobacterium tuberculosis; experiment: Antimycobacterial activity against pan-susceptible Mycobacterium tuberculosis H37Rv ATCC 27294 after 7 days by resazurin microtitre assay; type: functional
Method in brief: (§1)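 REMA MIC. Strains kept on Ogawa-Kudoh medium 14 days at 37 °C. Suspension vortexed and adjusted to McFarland tube 1 (3.2 × 10^6 cfu/mL), then diluted 1:20 in Middlebrook 7H9 with 10% OADC and glycerol. Compounds tested from 100 ug/mL down to 0.19 ug/mL. Incubated 7 days at 37 °C, resazurin added, 2 more days at 37 °C; colour change read.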

[2] = tested on: PBMC; experiment: Cytotoxicity against human PBMC after 72 hrs by alamar blue assay; type: cell-based
Method in brief: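 Alamar Blue assay on human PBMC. Compounds at 0.048 to 25 µg/mL in DMSO (0.1%) added after 24 h and exposed 72 h. Resazurin added 24 h before the end. Absorbance read at 570 and 595 nm, medium blank subtracted, and % reduced computed with correction factor R0. Effect expressed as percentage of control.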

[3] = tested on: Mycobacterium tuberculosis; experiment: Antimycobacterial activity against pan-susceptible Mycobacterium tuberculosis H37Rv; type: functional; method in brief: as §1

With `CC1(C)CCc2c(c3ccccc3c3nc(-c4ccc(Cl)cc4)[nH]c23)O1` the MIC ([1]; H37Rv ATCC 27294, 168 h) was 34.4 µM (≈ 12.5 µg/mL) and the IC50 [2] was > 25 µg/mL.

With `CC1(C)CCc2c(c3ccccc3c3nc(-c4ccc(C#N)cc4)[nH]c23)O1` the MIC [1] was “inactive” and the IC50 [2] was > 25 µg/mL.

`Cc1ccc(-c2nc3c(o2)c2c(c4ccccc43)OC(C)(C)C2)cc1` was tested, and the MIC ([1]; H37Rv ATCC 27294, 168 h) was > 304 µM.

`CC1(C)CCc2c(c3ccccc3c3nc(-c4cccc(Br)c4)[nH]c23)O1` was tested, and the MIC ([1]; H37Rv ATCC 27294, 168 h) was 15.3 µM (≈ 6.23 µg/mL) and the IC50 [2] was > 25 µg/mL.

`C=CCC1=C(O)C(=O)c2ccccc2C1=O` showed an MIC ([1]; H37Rv ATCC 27294, 168 h) of 467 µM (≈ 100 µg/mL).

In the case of `CC1(C)CCc2c(c3ccccc3c3nc(-c4ccc(Br)cc4)[nH]c23)O1`, the MIC [1] is reported as “inactive” and the IC50 [2] is reported as > 25 µg/mL.

In the case of `CC1(C)CCc2c(c3ccccc3c3nc(-c4cc5ccccc5cn4)[nH]c23)O1`, the MIC ([1]; H37Rv ATCC 27294, 168 h) is reported as 16.4 µM (≈ 6.22 µg/mL) and the IC50 [2] is reported as > 25 µg/mL.

With `CC1(C)CCc2c(c3ccccc3c3nc(-c4ccccc4C#N)oc23)O1` the MIC ([1]; H37Rv ATCC 27294, 168 h) was 35.2 µM (≈ 12.5 µg/mL).

`CC1(C)CCc2c(c3ccccc3c3nc(-c4ccccc4)[nH]c23)O1` was tested, and the MIC ([1]; H37Rv ATCC 27294, 168 h) was > 304 µM and the IC50 [2] was > 25 µg/mL.

With `Cc1ccc(-c2nc3c([nH]2)c2c(c4ccccc43)OC(C)(C)C2)cc1` the MIC ([1]; H37Rv ATCC 27294, 168 h) was > 304 µM.

With `CC1(C)CCc2c(c3ccccc3c3nc(-c4ccc(C(F)(F)F)cc4)[nH]c23)O1` the MIC [1] was “inactive”.

For `CC1(C)CCc2c(c3ccccc3c3nc(-c4ccc([N+](=O)[O-])cc4)[nH]c23)O1`, the MIC ([1]; H37Rv ATCC 27294, 168 h) was 268 µM (≈ 100 µg/mL).

`CC1(C)CCc2c(c3ccccc3c3nc(-c4cccc(C(F)(F)F)c4)[nH]c23)O1` showed an MIC ([1]; H37Rv ATCC 27294, 168 h) of 4 µM (≈ 1.59 µg/mL).

`CC1(C)CCc2c(c3ccccc3c3nc(-c4cccc(F)c4)[nH]c23)O1` was tested, and the MIC ([1]; H37Rv ATCC 27294, 168 h) was 9 µM (≈ 3.12 µg/mL) and the IC50 [2] was > 25 µg/mL.

`CC1CC2=C(O1)c1ccccc1C(=O)C2=O` (stereo not drawn) was tested, and the MIC ([1]; H37Rv ATCC 27294, 168 h) was 14.5 µM (≈ 3.11 µg/mL).

In the case of `CC1(C)CCc2c(c3ccccc3c3nc(-c4ccccc4Br)[nH]c23)O1`, the MIC ([1]; H37Rv ATCC 27294, 168 h) is reported as 7.6 µM (≈ 3.1 µg/mL) and the IC50 [2] is reported as > 25 µg/mL.

For `CC1(C)CCc2c(c3ccccc3c3nc(-c4cccc([N+](=O)[O-])c4)[nH]c23)O1`, the MIC [1] was “inactive” and the IC50 [2] was > 25 µg/mL.

In the case of `CC1(C)Cc2c(c3ccccc3c3nc(-c4ccc([N+](=O)[O-])cc4)oc23)O1`, the MIC ([1]; H37Rv ATCC 27294, 168 h) is reported as > 278 µM.

For `CC1(C)Cc2c(c3ccccc3c3nc(-c4ccccc4)[nH]c23)O1`, the MIC ([1]; H37Rv ATCC 27294, 168 h) was > 318 µM and the IC50 [2] was > 25 µg/mL.

In the case of `CC1(C)CCc2c(c3ccccc3c3nc(-c4ccccc4[N+](=O)[O-])[nH]c23)O1`, the MIC ([1]; H37Rv ATCC 27294, 168 h) is reported as 268 µM (≈ 100 µg/mL) and the IC50 [2] is reported as > 25 µg/mL.

In the case of `CC1(C)CCc2c(c3ccccc3c3nc(-c4cccc(C#N)c4)[nH]c23)O1`, the MIC [1] is reported as “inactive” and the IC50 [2] is reported as > 25 µg/mL.

Compound `CC1(C)CCc2c(c3ccccc3c3nc(-c4ccc(C#N)cc4)oc23)O1` has an MIC ([1]; H37Rv ATCC 27294, 168 h) of 17.6 µM (≈ 6.24 µg/mL).

`CC1(C)CCc2c(c3ccccc3c3nc(-c4cccnc4)[nH]c23)O1` was tested, and the MIC [1] was “inactive”.

`CC(C)CCc1c2[nH]c3ccccc3nc-2c2c(c1=O)CCCC2` was tested, and the MIC [3] was ≤ 3 µg/mL.

`CC1(C)CCc2c(c3ccccc3c3nc(-c4ccc(F)cc4)[nH]c23)O1` was tested, and the MIC ([1]; H37Rv ATCC 27294, 168 h) was 72.2 µM (≈ 25 µg/mL) and the IC50 [2] was > 25 µg/mL.

`NNC(=O)c1ccncc1` [ISONIAZID] was tested, and the MIC ([1]; H37Rv ATCC 27294, 168 h) was ≤ 0.4 µM.

Work on `COc1ccccc1-c1nc2c([nH]1)c1c(c3ccccc32)OC(C)(C)CC1` yielded an MIC ([1]; H37Rv ATCC 27294, 168 h) of 17.4 µM (≈ 6.24 µg/mL).

In the case of `CC1Cc2c(c3ccccc3c3nc(-c4ccc([N+](=O)[O-])cc4)oc23)O1` (stereo not drawn), the MIC ([1]; H37Rv ATCC 27294, 168 h) is reported as > 289 µM.

`CC1(C)CCc2c(c3ccccc3c3nc(-c4cccc(C#N)c4)oc23)O1` gave an MIC ([1]; H37Rv ATCC 27294, 168 h) of 35.2 µM (≈ 12.5 µg/mL).

`CC1(C)CCc2c(c3ccccc3c3nc(-c4ccccn4)[nH]c23)O1` was tested, and the MIC ([1]; H37Rv ATCC 27294, 168 h) was 75.9 µM (≈ 25 µg/mL).

For `C=CCC1Cc2c(c3ccccc3c3nc4ccccc4nc23)OC1(C)C` (stereo not drawn), the MIC [3] was 0.78 µg/mL (≈ 2.2 µM).

`CC1(C)CCc2c(c3ccccc3c3nc(-c4ccccc4C(F)(F)F)[nH]c23)O1` gave an MIC ([1]; H37Rv ATCC 27294, 168 h) of 4 µM (≈ 1.59 µg/mL).

In the case of `CO[C@H]1/C=C/O[C@@]2(C)Oc3c(C)c(O)c4c(O)c(c(/C=N/N5CCN(C)CC5)c(O)c4c3C2=O)NC(=O)/C(C)=C\C=C\[C@H](C)[C@H](O)[C@@H](C)[C@@H](O)[C@@H](C)[C@H](OC(C)=O)[C@@H]1C` [RIFAMPIN], the MIC ([1]; H37Rv ATCC 27294, 168 h) is reported as ≤ 0.1 µM.

`CC1(C)CCc2c(c3ccccc3c3nc(-c4cnc5ccccc5c4)[nH]c23)O1` was tested, and the MIC [1] was “inactive”.

`Cc1ccccc1-c1nc2c([nH]1)c1c(c3ccccc32)OC(C)(C)CC1` was tested, and the MIC ([1]; H37Rv ATCC 27294, 168 h) was 9 µM (≈ 3.08 µg/mL).

From ChEMBL document CHEMBL2157923, “1,3-Azoles from ortho-naphthoquinones: synthesis of aryl substituted imidazoles and oxazoles and their potent activity against Mycobacterium tuberculosis” (Bioorg Med Chem, 2012)
